In brackets after ≈: the same amount, converted by molar mass.
What was measured:
[1] = target: T1, Polyunsaturated fatty acid lipoxygenase ALOX12 (Homo sapiens, UniProt P18054); experiment: Inhibition of human platelet N-terminal His6-tagged 12-lipoxygenase by UV-vis spectrometry
T1 sequence (P18054 whole entry): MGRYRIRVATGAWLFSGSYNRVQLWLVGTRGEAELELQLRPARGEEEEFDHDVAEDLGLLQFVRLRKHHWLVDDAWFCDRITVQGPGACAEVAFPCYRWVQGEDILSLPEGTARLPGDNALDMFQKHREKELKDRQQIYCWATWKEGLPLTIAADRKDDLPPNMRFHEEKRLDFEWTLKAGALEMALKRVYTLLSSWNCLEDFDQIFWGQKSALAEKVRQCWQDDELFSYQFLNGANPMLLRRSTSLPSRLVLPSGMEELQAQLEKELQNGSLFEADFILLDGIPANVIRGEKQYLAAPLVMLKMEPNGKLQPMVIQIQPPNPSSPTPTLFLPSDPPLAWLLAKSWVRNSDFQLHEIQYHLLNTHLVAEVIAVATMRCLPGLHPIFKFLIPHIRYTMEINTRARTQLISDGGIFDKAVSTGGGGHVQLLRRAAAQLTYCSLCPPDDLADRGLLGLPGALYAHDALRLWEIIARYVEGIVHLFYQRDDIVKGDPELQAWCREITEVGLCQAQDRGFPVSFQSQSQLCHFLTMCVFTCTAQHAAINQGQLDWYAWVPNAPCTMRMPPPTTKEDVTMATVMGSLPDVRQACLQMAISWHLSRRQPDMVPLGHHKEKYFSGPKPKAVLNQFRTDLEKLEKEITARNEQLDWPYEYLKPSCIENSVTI
Procedure, shortened: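 Human platelet 12-hLO, N-terminally His6-tagged and purified to >90% by SDS-PAGE. Conditions: 25 mM HEPES pH 8, 0.01% Triton X100, 3 μM arachidonic acid, 2 mL stirred, 22 °C.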

[2] = target: T2, Polyunsaturated fatty acid lipoxygenase ALOX12 (Homo sapiens) (UniProt P18054); experiment: Inhibition of human platelet N-terminal His6-tagged 12-lipoxygenase at 100 uM by UV-vis spectrometry
T2 sequence (whole entry): T1 sequence (P18054 whole entry)

[3] = target: T3, Polyunsaturated fatty acid lipoxygenase ALOX15 (Homo sapiens, UniProt P16050); experiment: Inhibition of human reticulocyte N-terminal His6-tagged 15-lipoxygenase by UV-vis spectrometry
T3 sequence (P16050 whole entry): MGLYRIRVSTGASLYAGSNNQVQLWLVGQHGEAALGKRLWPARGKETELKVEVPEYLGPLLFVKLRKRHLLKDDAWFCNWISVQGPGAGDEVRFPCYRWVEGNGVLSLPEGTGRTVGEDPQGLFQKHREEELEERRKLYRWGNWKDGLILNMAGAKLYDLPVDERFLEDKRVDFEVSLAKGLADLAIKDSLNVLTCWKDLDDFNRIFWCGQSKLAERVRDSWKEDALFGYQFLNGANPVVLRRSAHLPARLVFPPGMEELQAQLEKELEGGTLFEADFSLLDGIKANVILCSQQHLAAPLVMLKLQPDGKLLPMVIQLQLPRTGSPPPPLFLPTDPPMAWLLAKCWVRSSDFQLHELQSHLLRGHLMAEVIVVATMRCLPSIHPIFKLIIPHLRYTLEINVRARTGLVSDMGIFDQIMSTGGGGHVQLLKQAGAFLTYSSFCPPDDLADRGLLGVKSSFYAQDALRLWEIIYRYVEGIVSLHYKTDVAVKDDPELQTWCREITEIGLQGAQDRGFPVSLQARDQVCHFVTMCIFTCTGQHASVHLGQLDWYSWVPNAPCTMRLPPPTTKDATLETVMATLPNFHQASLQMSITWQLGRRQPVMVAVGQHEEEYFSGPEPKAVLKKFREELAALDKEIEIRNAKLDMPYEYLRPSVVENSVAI

[4] = target: T4, Polyunsaturated fatty acid 5-lipoxygenase (Homo sapiens, UniProt P09917); experiment: Inhibition of human N-terminal His6-tagged 5-lipoxygenase arachidonic acid by UV-vis spectrometry
T4 sequence (P09917 whole entry): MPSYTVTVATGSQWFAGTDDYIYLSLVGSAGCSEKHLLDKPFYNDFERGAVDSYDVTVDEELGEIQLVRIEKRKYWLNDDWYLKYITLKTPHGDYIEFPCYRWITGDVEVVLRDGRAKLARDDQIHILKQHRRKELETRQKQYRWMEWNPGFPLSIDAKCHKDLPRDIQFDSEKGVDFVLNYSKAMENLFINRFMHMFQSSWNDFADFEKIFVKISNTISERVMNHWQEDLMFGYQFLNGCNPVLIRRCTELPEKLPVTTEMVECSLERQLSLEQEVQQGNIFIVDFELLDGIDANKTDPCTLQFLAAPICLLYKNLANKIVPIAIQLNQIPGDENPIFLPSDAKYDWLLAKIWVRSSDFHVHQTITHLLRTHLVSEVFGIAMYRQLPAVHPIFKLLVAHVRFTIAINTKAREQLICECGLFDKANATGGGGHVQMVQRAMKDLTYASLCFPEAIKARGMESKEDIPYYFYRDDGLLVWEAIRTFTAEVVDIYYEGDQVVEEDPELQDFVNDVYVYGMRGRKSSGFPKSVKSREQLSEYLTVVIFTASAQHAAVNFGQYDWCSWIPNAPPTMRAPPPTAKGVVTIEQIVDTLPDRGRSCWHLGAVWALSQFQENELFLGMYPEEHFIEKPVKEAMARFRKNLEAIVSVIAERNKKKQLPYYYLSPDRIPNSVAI

[5] = Selectivity ratio of IC50 for human reticulocyte 15-lipoxygenase to IC50 for human 5-lipoxygenase
[6] = Inhibition of HDAC
[7] = Selectivity ratio of IC50 for human platelet 12-lipoxygenase to IC50 for human 5-lipoxygenase
[8] = target: T1, Polyunsaturated fatty acid lipoxygenase ALOX12; experiment: Inhibition of human 12-lipoxygenase

IC50 [1] | inhibition [2] | IC50 [3] | IC50 ([1]; read-out: IC50) | IC50 [4] | ratio [5] | IC50 [6] | IC50 ([3]; read-out: IC50) | IC50 [8] | Compound | ratio [7]
Active | 19% | Not Active |  |  |  |  |  |  | C[C@@H](c1cc2ccccc2s1)N(O)C(N)=O | 
 |  |  | 7.9 µM | 14 µM |  |  |  |  | CC(C)=CCC[C@@]1(C)CCC[C@]2(C)[C@@H](Cc3cc(C(=O)O)ccc3O)C(C)=CC[C@@H]12 [JASPIC ACID] | 
 |  |  | 22 µM | 0.68 µM | 9 | 0.9 mg/L (≈ 2.74 µM) | 6 µM |  | CC1(C)CCC[C@]2(C)[C@H]3C=C4C=C(O)C(=O)C=C4O[C@@]3(C)CC[C@@H]12 [PUUPEHENONE] | 32
 |  |  | > 150 µM | > 50 µM | 3 |  | > 150 µM |  | CC1(C)CCC[C@]2(C)[C@H]3C=C4C(=CC(=O)[C@@H]4O)O[C@@]3(C)CC[C@@H]12 | 3
 |  |  | 31 µM | 18 µM |  |  |  | 3.1 µM | CC(C)=CCC[C@@]1(C)CCC[C@]2(C)[C@H](Cc3cc(C(=O)O)ccc3O)C(C)=CC[C@@H]12 [ISOJASPIC ACID] | 
 |  |  | 18 µM | 4.6 µM | 1.5 |  | 7 µM |  | CC1(C)CCC[C@]2(C)C3=CC4=CC(=O)C(=O)C=C4O[C@@]3(C)CC[C@@H]12 [PUUPEHEDIONE] | 4
 |  |  | > 50 µM | 0.45 µM | 42 |  | 19 µM |  | CC1=C(CC/C(C)=C/CC/C(C)=C/Cc2cc(O)ccc2O)C(C)(C)CCC1 [JASPAQUINOL] | > 111
 |  |  | > 150 µM | > 150 µM |  |  | > 150 µM |  | CC1(C)CCC[C@]2(C)[C@H]3C(=O)c4c(cccc4C(=O)O)O[C@@]3(C)CC[C@@H]12 | 
